Laboratory results published in ChEMBL document CHEMBL1240487, “Discovery of a potent, selective, and orally bioavailable pyridinyl-pyrimidine phthalazine aurora kinase inhibitor” (J Med Chem, 2010).

How the values were obtained:
[1] = molecular target: Mitogen-activated protein kinase 9 (Homo sapiens, UniProt P45984); assay: Inhibition of JNK2 by HTRF assay
How it was run: (§1)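 Enzyme inhibition was run with ATP at its Km for each kinase. Values are averages of at least two determinations.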

Aurora kinase B = Aurora kinase B (Homo sapiens, UniProt Q96GD4); assay: Inhibition of Aurora B by HTRF assay; how it was run: as §1
Sequence of Aurora kinase B (Q96GD4 whole entry): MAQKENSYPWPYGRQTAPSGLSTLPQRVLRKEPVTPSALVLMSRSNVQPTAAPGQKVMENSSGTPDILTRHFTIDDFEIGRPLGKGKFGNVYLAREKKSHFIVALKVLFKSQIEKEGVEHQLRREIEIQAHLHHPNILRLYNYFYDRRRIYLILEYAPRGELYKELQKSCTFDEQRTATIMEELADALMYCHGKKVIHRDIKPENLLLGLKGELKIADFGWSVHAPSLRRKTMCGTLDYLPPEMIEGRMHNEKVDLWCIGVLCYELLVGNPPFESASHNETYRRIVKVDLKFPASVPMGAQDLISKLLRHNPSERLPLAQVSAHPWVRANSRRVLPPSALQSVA

[2] = molecular target: Serine/threonine-protein kinase PLK1 (Homo sapiens, UniProt P53350); assay: Inhibition of PLK1 by HTRF assay; how it was run: as §1
Sequence of Serine/threonine-protein kinase PLK1 (P53350 whole entry): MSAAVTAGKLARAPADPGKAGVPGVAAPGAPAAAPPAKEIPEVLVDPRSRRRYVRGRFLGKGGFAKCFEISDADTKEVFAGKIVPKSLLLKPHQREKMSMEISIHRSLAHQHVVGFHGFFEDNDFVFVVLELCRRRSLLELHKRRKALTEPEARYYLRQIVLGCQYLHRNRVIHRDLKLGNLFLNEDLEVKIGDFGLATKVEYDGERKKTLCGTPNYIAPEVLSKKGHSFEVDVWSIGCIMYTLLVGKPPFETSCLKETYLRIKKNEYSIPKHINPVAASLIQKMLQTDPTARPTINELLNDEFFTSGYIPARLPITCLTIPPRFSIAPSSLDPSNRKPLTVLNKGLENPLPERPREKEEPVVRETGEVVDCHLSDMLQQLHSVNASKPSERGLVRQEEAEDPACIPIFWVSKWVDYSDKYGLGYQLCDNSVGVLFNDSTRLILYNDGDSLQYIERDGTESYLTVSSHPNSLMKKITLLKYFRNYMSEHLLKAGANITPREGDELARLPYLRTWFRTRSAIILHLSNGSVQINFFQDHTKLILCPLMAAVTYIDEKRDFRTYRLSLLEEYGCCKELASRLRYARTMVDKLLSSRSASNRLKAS

[3] = molecular target: T1, Tyrosine-protein kinase JAK3 (Homo sapiens, UniProt P52333); assay: Inhibition of Jak3 by HTRF assay; how it was run: as §1
T1 sequence (P52333 whole entry): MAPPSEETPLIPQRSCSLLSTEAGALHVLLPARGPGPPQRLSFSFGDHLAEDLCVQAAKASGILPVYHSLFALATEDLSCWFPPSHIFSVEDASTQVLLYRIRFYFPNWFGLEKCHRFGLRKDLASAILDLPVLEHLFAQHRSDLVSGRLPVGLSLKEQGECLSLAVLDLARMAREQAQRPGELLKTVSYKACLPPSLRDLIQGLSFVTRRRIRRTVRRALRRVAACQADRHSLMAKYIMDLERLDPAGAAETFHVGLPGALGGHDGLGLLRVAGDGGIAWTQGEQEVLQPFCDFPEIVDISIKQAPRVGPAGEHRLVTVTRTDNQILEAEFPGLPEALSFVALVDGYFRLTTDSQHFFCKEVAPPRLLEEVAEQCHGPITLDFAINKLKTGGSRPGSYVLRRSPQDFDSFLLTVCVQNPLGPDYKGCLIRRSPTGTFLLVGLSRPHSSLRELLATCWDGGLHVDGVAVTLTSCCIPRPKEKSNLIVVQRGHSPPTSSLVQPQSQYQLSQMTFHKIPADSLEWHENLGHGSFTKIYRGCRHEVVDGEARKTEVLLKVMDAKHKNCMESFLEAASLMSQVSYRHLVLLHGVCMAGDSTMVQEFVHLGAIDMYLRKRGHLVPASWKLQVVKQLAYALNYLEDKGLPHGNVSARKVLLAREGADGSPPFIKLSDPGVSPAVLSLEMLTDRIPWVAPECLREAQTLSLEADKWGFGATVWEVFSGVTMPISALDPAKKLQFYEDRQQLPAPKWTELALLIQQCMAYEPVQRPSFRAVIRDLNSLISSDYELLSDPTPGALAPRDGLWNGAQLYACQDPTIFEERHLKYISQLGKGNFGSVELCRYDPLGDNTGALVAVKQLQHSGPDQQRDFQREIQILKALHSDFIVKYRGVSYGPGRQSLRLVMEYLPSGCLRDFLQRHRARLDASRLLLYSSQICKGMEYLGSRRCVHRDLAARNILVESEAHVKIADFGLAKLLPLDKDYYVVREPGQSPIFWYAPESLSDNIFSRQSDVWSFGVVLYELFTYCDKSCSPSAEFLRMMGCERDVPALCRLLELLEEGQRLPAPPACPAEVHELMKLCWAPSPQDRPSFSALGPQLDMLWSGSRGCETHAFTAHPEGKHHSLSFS

[4] = molecular target: Tyrosine-protein kinase JAK2 (Homo sapiens, UniProt O60674); assay: Inhibition of Jak2 by HTRF assay; how it was run: as §1
Sequence of Tyrosine-protein kinase JAK2 (O60674 whole entry): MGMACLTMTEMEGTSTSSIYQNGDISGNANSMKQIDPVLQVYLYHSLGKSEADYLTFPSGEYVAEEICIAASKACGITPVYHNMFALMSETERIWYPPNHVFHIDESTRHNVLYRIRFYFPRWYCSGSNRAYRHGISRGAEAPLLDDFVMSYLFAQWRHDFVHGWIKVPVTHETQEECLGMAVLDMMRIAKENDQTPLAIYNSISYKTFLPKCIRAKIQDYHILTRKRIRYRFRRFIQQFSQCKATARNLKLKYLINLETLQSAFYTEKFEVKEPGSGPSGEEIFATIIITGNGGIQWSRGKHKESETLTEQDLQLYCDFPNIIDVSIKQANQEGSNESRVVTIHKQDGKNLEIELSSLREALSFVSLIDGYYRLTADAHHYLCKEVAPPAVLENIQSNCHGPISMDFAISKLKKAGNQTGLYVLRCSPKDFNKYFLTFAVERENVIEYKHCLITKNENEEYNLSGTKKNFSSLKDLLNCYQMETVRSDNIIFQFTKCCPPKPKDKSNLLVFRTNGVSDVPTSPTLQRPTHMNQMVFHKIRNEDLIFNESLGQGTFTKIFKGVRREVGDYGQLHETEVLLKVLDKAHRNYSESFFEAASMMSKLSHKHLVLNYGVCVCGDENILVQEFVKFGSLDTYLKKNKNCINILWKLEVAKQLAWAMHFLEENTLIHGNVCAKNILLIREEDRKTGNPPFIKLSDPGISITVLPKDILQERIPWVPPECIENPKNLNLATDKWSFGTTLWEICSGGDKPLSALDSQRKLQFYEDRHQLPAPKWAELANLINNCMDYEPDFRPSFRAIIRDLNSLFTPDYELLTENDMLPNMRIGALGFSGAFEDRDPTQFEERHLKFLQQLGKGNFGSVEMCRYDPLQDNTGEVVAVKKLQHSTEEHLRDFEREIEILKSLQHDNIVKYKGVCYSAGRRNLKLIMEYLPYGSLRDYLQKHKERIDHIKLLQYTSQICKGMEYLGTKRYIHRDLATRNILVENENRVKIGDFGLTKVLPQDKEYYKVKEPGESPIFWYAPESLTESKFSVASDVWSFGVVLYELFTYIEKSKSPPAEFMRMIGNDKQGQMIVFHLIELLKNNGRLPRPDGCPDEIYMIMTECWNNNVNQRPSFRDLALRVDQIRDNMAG

[5] = molecular target: T2, Tyrosine-protein kinase ZAP-70 (Homo sapiens, UniProt P43403); assay: Inhibition of Zap70 by HTRF assay; how it was run: as §1
T2 sequence (P43403 whole entry): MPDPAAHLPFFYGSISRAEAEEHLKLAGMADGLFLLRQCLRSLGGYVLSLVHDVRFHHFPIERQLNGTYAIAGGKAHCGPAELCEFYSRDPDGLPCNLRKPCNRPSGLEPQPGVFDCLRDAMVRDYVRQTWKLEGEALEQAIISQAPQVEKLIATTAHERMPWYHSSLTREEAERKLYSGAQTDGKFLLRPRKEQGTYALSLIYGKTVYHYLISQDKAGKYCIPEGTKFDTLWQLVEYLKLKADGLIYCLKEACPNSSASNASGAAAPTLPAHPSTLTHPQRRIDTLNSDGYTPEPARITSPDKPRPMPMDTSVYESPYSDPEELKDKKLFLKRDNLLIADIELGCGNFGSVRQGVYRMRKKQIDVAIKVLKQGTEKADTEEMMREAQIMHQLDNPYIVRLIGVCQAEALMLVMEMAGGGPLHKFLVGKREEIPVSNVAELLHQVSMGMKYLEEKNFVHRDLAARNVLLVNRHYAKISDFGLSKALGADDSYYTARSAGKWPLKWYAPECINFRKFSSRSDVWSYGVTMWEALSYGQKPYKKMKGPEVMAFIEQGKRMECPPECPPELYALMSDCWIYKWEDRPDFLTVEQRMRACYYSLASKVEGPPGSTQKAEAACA

[6] = molecular target: Mitogen-activated protein kinase 3 (Homo sapiens, UniProt P27361); assay: Inhibition of Erk1 by HTRF assay; how it was run: as §1
Sequence of Mitogen-activated protein kinase 3 (P27361 whole entry): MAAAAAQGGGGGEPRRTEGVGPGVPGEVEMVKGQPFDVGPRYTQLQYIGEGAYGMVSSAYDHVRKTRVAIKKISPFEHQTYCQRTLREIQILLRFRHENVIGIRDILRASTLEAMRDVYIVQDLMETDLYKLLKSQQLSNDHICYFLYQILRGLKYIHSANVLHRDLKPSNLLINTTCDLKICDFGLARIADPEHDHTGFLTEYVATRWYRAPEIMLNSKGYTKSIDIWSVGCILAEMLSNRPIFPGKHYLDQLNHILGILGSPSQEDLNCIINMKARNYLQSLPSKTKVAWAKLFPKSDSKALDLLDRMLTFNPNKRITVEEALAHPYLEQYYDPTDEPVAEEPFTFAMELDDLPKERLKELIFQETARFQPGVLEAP

[7] = molecular target: Cyclin-dependent kinase 5 (Homo sapiens, UniProt Q00535); assay: Inhibition of CDK5 by HTRF assay; how it was run: as §1
Sequence of Cyclin-dependent kinase 5 (Q00535 whole entry): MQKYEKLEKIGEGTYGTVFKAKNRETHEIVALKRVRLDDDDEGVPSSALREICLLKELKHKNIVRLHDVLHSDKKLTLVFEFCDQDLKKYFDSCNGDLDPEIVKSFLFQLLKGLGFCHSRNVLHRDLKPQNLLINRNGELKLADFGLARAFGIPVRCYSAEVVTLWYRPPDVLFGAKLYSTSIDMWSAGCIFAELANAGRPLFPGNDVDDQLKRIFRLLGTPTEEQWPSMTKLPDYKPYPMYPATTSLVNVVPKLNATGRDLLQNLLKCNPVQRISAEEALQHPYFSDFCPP

Ephrin type-B receptor 4 = molecular target: T3, Ephrin type-B receptor 4 (Homo sapiens, UniProt P54760); assay: Inhibition of EphB4 by HTRF assay; how it was run: as §1
T3 sequence (P54760 whole entry): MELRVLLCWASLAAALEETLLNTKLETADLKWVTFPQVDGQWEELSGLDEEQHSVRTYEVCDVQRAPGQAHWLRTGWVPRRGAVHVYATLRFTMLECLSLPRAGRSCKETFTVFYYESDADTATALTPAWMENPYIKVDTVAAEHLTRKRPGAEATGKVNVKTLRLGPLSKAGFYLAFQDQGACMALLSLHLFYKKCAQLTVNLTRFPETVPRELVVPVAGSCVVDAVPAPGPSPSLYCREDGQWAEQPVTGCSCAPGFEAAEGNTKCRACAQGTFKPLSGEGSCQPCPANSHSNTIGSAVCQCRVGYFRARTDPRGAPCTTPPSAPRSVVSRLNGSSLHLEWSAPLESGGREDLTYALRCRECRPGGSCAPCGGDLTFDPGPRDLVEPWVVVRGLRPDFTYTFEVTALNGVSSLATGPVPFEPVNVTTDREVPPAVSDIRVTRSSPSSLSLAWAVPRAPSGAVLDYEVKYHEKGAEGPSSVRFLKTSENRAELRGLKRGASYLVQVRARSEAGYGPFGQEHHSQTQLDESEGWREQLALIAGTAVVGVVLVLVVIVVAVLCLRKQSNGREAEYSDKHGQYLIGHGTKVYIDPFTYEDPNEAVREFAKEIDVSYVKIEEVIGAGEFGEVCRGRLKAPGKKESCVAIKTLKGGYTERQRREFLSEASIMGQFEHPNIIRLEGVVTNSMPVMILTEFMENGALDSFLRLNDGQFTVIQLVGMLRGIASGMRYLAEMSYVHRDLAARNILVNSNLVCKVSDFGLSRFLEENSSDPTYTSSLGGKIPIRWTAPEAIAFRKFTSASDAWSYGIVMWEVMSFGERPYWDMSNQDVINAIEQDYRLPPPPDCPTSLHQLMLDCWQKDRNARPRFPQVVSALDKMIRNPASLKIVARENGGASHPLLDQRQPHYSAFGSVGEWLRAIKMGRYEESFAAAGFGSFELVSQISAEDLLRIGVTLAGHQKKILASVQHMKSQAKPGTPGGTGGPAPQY

Sequence of Mitogen-activated protein kinase 9 (P45984 whole entry): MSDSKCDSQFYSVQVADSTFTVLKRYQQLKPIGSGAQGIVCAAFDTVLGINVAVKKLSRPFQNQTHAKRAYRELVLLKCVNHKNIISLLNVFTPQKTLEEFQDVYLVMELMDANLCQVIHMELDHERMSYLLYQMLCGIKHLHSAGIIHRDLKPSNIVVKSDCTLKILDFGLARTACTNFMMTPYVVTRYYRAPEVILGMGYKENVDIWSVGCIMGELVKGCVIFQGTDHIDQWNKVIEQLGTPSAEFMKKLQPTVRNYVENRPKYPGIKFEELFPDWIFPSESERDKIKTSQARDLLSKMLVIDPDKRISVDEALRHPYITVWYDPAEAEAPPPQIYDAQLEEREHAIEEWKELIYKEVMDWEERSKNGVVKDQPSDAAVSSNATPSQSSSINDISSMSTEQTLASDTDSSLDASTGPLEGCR

IC50 [1] [µM]	IC50 (Aurora kinase B) [µM]	IC50 [2] [µM]	IC50 [3] [µM]	IC50 [4] [µM]	IC50 [5] [µM]	IC50 [6] [µM]	IC50 [7] [µM]	IC50 (Ephrin type-B receptor 4) [µM]	SMILES
> 8	0.066	> 8	> 8	> 8	> 8	> 8	> 8	> 8	CNc1nccc(-c2cccnc2Oc2ccc(NC(=O)c3cccc(C(F)(F)F)c3)cc2C)n1
> 25	0.015	> 25	> 25	> 25	> 25	> 25	> 25	> 25	CNc1nccc(-c2cccnc2Oc2ccc(Nc3nnc(-c4ccc(F)cc4)c4ccccc34)cc2)n1
> 1	0.009	> 1	> 1	> 1	> 1	> 1	> 1	> 1	CNc1nccc(-c2cccnc2Oc2ccc(NC(=O)c3ccccc3Nc3ccccc3)cc2)n1
